Experimental data from ChEMBL document CHEMBL5338759, “N-Phenyl-1-(phenylsulfonyl)-1H-1,2,4-triazol-3-amine as a New Class of HIV-1 Non-nucleoside Reverse Transcriptase Inhibitor” (J Med Chem, 2023).

Columns and labels:
[1] = Subacute toxicity in BALB/c mouse assessed as reduction in total protein level at 25 to 250 mg/kg, IG measured daily for 30 days; assay type: organism-based; settings: in vivo, po, 720 h, dose 25-250 mg/kg, time 30 day
Procedure, shortened: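 Dosing was daily intragastric 25 or 250 mg/kg in 1% starch gel (0.2 ml/20 g) for 30 days in male Balb/C mice, 17 per group, with starch gel controls. After the final dose, mice were fasted for 2 h with water available, then bled. Serum was clotted for 30 min at room temperature and centrifuged at 3500 rpm. Total protein, urea, creatinine, AST, ALT and alkaline phosphatase were assayed and compared by Mann-Whitney with Holm-Šídák, p < 0.05.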

[2] = test system: Human immunodeficiency virus 1; assay: Antiviral activity against wild type HIV1 IIIB infected in human TZM-bl cells; assay type: functional, organism-based; settings: Human immunodeficiency virus 1, IIIB
Procedure, shortened: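 TZM-bl cells (2x10⁵/mL) infected with HIV-1 IIIB grown in H9 cells, with 15 µg/mL DEAE-dextran; serial dilutions from 10 mM DMSO stocks, DMSO held constant (0.005% or 0.05%); 37°C, 5% CO₂, 48 hr; cells lysed, luciferase RLU read.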

[3] = Selectivity index, ratio of CC50 for cytotoxicity against human TZM-bl cells assessed as reduction in cell viability by MTS assay to EC50 for antiviral activity against HIV1 harboring A17 mutant infected in human TZM-bl cells; assay type: toxicity, cell-based; settings: read-out: Ratio CC50/EC50
[4] = Acute toxicity in BALB/c mouse at 2000 mg/kg, IG measured for 14 days; assay type: organism-based; settings: in vivo, po, 336 h, time 14 day
Procedure, shortened: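 Male Balb/C mice, 5–6 weeks old and 19–21 g, were deprived of food and water for 1.5–2 h. They were given a single intragastric 2000 mg/kg dose at 0.5 ml/20 g, prepared just before use. Controls received 0.5 ml of 1% starch gel intragastrically. There were 5 mice per group, observed for 14 days for condition and weight; weight was compared by Šídák's multiple comparisons test.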

[5] = Subacute toxicity in BALB/c mouse assessed as body weight gain at 25 to 250 mg/kg, IG measured daily for 30 days; assay type: organism-based; settings: in vivo, po, 720 h, dose 25-250 mg/kg, time 30 day
Procedure, shortened: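 Male Balb/C mice (17 per group, initial weight 20.9 ± 0.8 g) were dosed intragastrically once daily for 30 days at 25 or 250 mg/kg. Doses were given as 2.5 or 25 mg/ml suspensions in 1% starch gel at 0.2 ml per 20 g; controls received starch gel alone. Weight, coat, mucous membranes and excretion were recorded throughout.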

[6] = Subacute toxicity in BALB/c mouse assessed as reduction in hemoglobin level at 25 to 250 mg/kg, IG measured daily for 30 days; assay type: organism-based; settings: in vivo, po, 720 h, dose 25-250 mg/kg, time 30 day
[7] = Subacute toxicity in BALB/c mouse assessed as reduction in hematocrit level at 25 to 250 mg/kg, IG measured daily for 30 days; assay type: organism-based; settings: in vivo, po, 720 h, dose 25-250 mg/kg, time 30 day
[8] = Subacute toxicity in BALB/c mouse assessed as reduction in platelets count at 25 to 250 mg/kg, IG measured daily for 30 days; assay type: organism-based; settings: in vivo, po, 720 h, dose 25-250 mg/kg, time 30 day
[9] = Subacute toxicity in BALB/c mouse assessed as reduction in reticulocytes count at 25 to 250 mg/kg, IG measured daily for 30 days; assay type: organism-based; settings: in vivo, po, 720 h, dose 25-250 mg/kg, time 30 day
[10] = Subacute toxicity in BALB/c mouse assessed as effect on heart weight at 25 to 250 mg/kg, IG measured daily for 30 days; assay type: organism-based; settings: in vivo, po, 720 h, dose 25-250 mg/kg, time 30 day
[11] = Subacute toxicity in BALB/c mouse assessed as effect on spleen weight at 25 to 250 mg/kg, IG measured daily for 30 days; assay type: organism-based; settings: in vivo, po, 720 h, dose 25-250 mg/kg, time 30 day
TZM = assay: Cytotoxicity against human TZM-bl cells assessed as reduction in viability incubated for 48 hrs by CellTiter-Blue cell viability assay

N#C/C=C/c1ccc2c(S(=O)(=O)n3nc(Nc4ccc(C#N)c(Cl)c4)nc3N)cccc2c1
0.24 nM: IC50 [2]
1200: selectivity ratio [3]
4800 nM: CC50 (TZM)
Non-Toxic: Activity [1] | Activity [4] | Activity [5] | Activity [6] | Activity [7] | Activity [8] | Activity [9] | Activity [10] | Activity [11]
